According to ChEMBL document CHEMBL3875191, “Enhanced potency of bivalent small molecule gp41 inhibitors” (Bioorg Med Chem, 2017):
Activity calls are given as the source filed them. The rule behind the calls is not given here.

Assays:
[1] = (§1) Inhibition of HIV1 gp41-induced cell-cell fusion between HXB2 viral envelope expressing human HL2/3 cells to CXCR4-tropic expressing TZM-bl cells after 6 hrs by LTR luciferase reporter gene assay; type: cell-based; conditions: Human immunodeficiency virus 1, HL2/3, 6 h
In short: (§2)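 TZM-bl target cells (CD4, CCR5, CXCR4; HIV-1 LTR-driven firefly luciferase) at 25,000/well, cultured overnight, then given serially diluted inhibitor. 50,000 HL2/3 effector cells (HXB2 Env, Tat, Rev) were added and fusion ran 6 h in reduced-serum medium with 1% DMSO final. Luciferase was read, with 1% DMSO controls with and without HL2/3, in triplicate.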

[2] = (§3) Inhibition of HIV1 Ba-L gp41-induced virus-cell fusion between HIV1 Ba-L to MAGI cells expressing CCR5-tropic treated 3 hrs post infection measured after 48 hrs by beta-galactosidase based chemiluminescence assay; conditions: Human immunodeficiency virus 1, Ba-L
MAGI [3] = experiment: as §3; conditions: Human immunodeficiency virus 1
[4] = (§4) Inhibition of HIV1 3B gp41-induced virus-cell fusion between HIV1 3B to MAGI cells expressing CXCR4-tropic treated 3 hrs post infection measured after 48 hrs by beta-galactosidase based chemiluminescence assay; conditions: Human immunodeficiency virus 1, 3B
MAGI [5] = experiment: as §4; conditions: Human immunodeficiency virus 1
[6] = Cytotoxicity against human HL2/3 cells assessed as decrease in cell viability by alamar blue/presto blue assay; type: toxicity, cell-based
In short: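 Cell viability read with resazurin reagent (Alamar Blue or Presto Blue) under the same culture conditions as cell-cell fusion. TZM-bl targets (25,000/well, cultured overnight) with serially diluted compound, plus 50,000 HL2/3 effectors/well. 6 h in reduced-serum medium, 1% DMSO final.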

[7] = Inhibition of fluorescently labeled C-terminal HR2 probe peptide binding to wild type HIV-1 Fe(env2.0)3 peptide model of gp41 hydrophobic pocket at compound to protein ratio of 1:1 by fluorescence assay; set-up: species or system Human immunodeficiency virus 1
[8] = test system: Human immunodeficiency virus 1; experiment: Binding affinity to wild type HIV-1 Fe2(env2.0)3 peptide model of gp41 hydrophobic pocket at compound to peptide ratio of 1:1 by surface plasmon resonance assay
In short: (§5)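 CM5 chip activated with EDC/NHS then PDEA; FeII(envC)3 (bpy-HR1 peptide ending in D-Cys, 5 µM in 25 mM Tris-acetate pH 7.0) coupled by disulfide. Blocked with L-cysteine, then washed with 1 mM ferrous ammonium sulfate. Reference surface lacked receptor. Analytes run at 0.098–50 µM in 20 mM Hepes, 150 mM NaCl, pH 7.0, 1% DMSO. Association 60 s, dissociation 300 s, DMSO bracketing. Kinetics fit to Langmuir 1:1 and 1:2 models.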

[9] = Ratio of Kd for wild type HIV-1 Fe2(env2.0)3 peptide model of gp41 hydrophobic pocket assessed as dissociation constant for first binding interaction to Ka for wild type HIV-1 Fe2(env2.0)3 peptide model of gp41 hydrophobic pocket assessed as association constant for first binding interaction; set-up: species or system Human immunodeficiency virus 1
HL2/3 = experiment: as §1; type: cell-based; conditions: Human immunodeficiency virus 1; in short: as §2
[10] = test system: Human immunodeficiency virus 1; experiment: Binding affinity to wild type HIV-1 HXB2 Fe2(env2.0)3 peptide model of gp41 hydrophobic pocket at <10 uM by surface plasmon resonance assay; in short: as §5
[11] = test system: Human immunodeficiency virus 1; experiment: Binding affinity to wild type HIV-1 HXB2 Fe2(env2.0)3 peptide model of gp41 hydrophobic pocket at >10 uM by surface plasmon resonance assay; in short: as §5
[12] = Inhibition of fluorescently labeled C-terminal HR2 probe peptide binding to wild type HIV-1 Fe(env2.0)3 peptide model of gp41 hydrophobic pocket assessed as inhibition constant for first binding interaction at compound to protein ratio of 1:2 by fluorescence assay; set-up: species or system Human immunodeficiency virus 1
[13] = Inhibition of fluorescently labeled C-terminal HR2 probe peptide binding to wild type HIV-1 Fe(env2.0)3 peptide model of gp41 hydrophobic pocket assessed as inhibition constant for second binding interaction at compound to protein ratio of 1:2 by fluorescence assay; set-up: species or system Human immunodeficiency virus 1

Row | Structure (SMILES) | IC50 [1] | IC50 [2] | IC90 (MAGI [3]) | IC50 [4] | IC90 (MAGI [5]) | CC50 [6] | Ki [7] | RUmax [8] | Kd [9] | IC90 (HL2/3) | Activity [10] | Activity [11] | Ki [12] | Ki [13]
1 | O=C(CCc1c[nH]c2ccccc12)NCCCCCC(=O)Nc1ccc(C(=O)N[C@@H](Cc2c[nH]c3ccccc23)C(=O)O)cc1OCCc1c[nH]c2ccccc12 | 1300 nM | 13.7 µM | 31.1 µM | 17.3 µM | 30.5 µM | > 100 µM | 1.2 µM | 95 |  |  |  |  |  | 
2 | O=C(CCc1c[nH]c2ccccc12)NCCCCCC(=O)Nc1ccc(C(=O)N[C@@H](Cc2c[nH]c3ccccc23)C(=O)O)cc1OCc1ccc(Cl)cc1 | 2200 nM | 13 µM | 26.5 µM | 14.3 µM | 27.1 µM | > 100 µM | 3.4 µM | 93 |  |  |  |  |  | 
3 | O=C(CCC(=O)Nc1ccc(C(=O)N[C@@H](Cc2c[nH]c3ccccc23)C(=O)O)cc1OCc1ccc(Cl)cc1)NCCOCCOCCOCCNC(=O)CCC(=O)Nc1ccc(C(=O)N[C@@H](Cc2c[nH]c3ccccc23)C(=O)O)cc1OCc1ccc(Cl)cc1 | 400 nM |  |  | 5.1 µM |  | > 100 µM | 5.3 to 8.5 µM | 157 | 43 µM |  |  |  |  | 
4 | Nc1ccc(C(=O)N[C@@H](Cc2c[nH]c3ccccc23)C(=O)O)cc1OCCc1c[nH]c2ccccc12 | 22000 nM | > 50 µM | > 50 µM | > 50 µM | > 50 µM | > 50 µM | 7.2 µM | 59 |  | 80 µM | Active | Active |  | 
5 | O=C(CCC(=O)Nc1ccc(C(=O)N[C@@H](Cc2c[nH]c3ccccc23)C(=O)O)cc1OCCc1c[nH]c2ccccc12)NCCOCCOCCOCCNC(=O)CCC(=O)Nc1ccc(C(=O)N[C@@H](Cc2c[nH]c3ccccc23)C(=O)O)cc1OCCc1c[nH]c2ccccc12 | 600 nM | 3.6 µM | > 100 µM | 3.8 µM | 70 µM | > 100 µM | 1 to 2.3 µM | 160 | 32 µM |  |  |  | 20 µM | 200 nM
6 | Nc1ccc(C(=O)N[C@@H](Cc2c[nH]c3ccccc23)C(=O)O)cc1OCc1ccc(Cl)cc1 | 24000 nM |  |  |  |  | > 50 µM | 15 µM | 56 |  |  |  |  |  | 
